Assay results from ChEMBL document CHEMBL1140264, “Sulfur-substituted alpha-alkyl phenethylamines as selective and reversible MAO-A inhibitors: biological activities, CoMFA analysis, and active site modeling” (J Med Chem, 2005).

Assays:
[1] = biological target: T1, Amine oxidase [flavin-containing] A (Rattus norvegicus, UniProt P21396); test: Inhibitory concentration against monoamine oxidase A in rat brain mitochondrial suspension; type: tissue-based
T1 sequence (P21396 whole entry): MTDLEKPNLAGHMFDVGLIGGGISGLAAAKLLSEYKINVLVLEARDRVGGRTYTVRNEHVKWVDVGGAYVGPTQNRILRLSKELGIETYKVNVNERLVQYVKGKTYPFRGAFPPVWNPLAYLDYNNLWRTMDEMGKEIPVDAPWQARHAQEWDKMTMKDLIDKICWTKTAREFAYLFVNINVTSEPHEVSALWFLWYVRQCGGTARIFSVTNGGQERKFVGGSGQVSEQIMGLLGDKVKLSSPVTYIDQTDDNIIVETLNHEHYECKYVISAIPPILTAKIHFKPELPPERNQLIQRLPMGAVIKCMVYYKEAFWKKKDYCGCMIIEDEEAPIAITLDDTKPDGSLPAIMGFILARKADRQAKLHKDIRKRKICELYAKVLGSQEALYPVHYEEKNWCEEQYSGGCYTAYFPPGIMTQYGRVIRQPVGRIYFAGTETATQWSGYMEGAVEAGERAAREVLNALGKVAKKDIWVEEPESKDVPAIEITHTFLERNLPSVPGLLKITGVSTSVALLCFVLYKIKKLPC
How it was run: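 Crude brain mitochondrial suspension from male Sprague-Dawley rats (180-220 g). MAO-A substrate 5-HT 100 µM; substrate and deaminated metabolite measured by HPLC with electrochemical detection. Inhibition relative to enzyme treated identically without inhibitor. IC50 from % inhibition vs -log[I] curves, 5-8 concentrations each in triplicate; mean ± SD of at least two independent experiments.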

[2] = biological target: T1, Amine oxidase [flavin-containing] A; test: Percent inhibition of rat brain monoamine oxidase A in mitochondrial suspension after 10 minutes pre-incubation and washing at 10e-7 M
How it was run: (§1)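 Crude rat brain mitochondrial suspension preincubated 10 min with inhibitor, then washed three times by centrifugation and resuspension. MAO-A activity measured before and after washing by HPLC-ED with 5-HT (100 µM) as selective substrate, against control preparations. Mean ± SD of triplicate determinations.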

[3] = biological target: T1, Amine oxidase [flavin-containing] A; test: Percent inhibition of rat brain monoamine oxidase A in mitochondrial suspension after 10 minutes pre-incubation before washing at 10e-7 M; how it was run: as §1
[4] = biological target: T1, Amine oxidase [flavin-containing] A; test: Percent inhibition of rat brain monoamine oxidase A in mitochondrial suspension without pre-incubation at 10e-7 M
[5] = biological target: T1, Amine oxidase [flavin-containing] A; test: Percent inhibition of rat brain monoamine oxidase A in mitochondrial suspension with 30 minutes pre-incubation at 10e-7 M; conditions: 0.5 h

| Compound | IC50 [1] | further results |
| --- | --- | --- |
| COc1cc(SC(C)C)c(OC)cc1CC(C)N (configuration not stated) | 27.3 µM | – |
| CCOc1ccc(CC(C)N)cc1 (configuration not stated) | 0.2 µM | – |
| CCCSc1cc(OC)c(CC(C)NC)cc1OC (configuration not stated) | 0.3 µM | – |
| COc1cc(SC)cc(OC)c1CC(C)N (configuration not stated) | 0.3 µM | – |
| CCC(Cc1cc(OC)c(SC)cc1OC)NC (configuration not stated) | 15.5 µM | – |
| COc1cc(Cl)c(CC(C)N)c(OC)c1 (configuration not stated) | 0.07 µM | Inhibition [2]: 0%; Inhibition [3]: 58% |
| CCSc1cc(OC)c(CC(C)NC)cc1OC (configuration not stated) | 1.4 µM | – |
| CCCSc1cc(OC)c(CC(N)CC)cc1OC (configuration not stated) | 7.6 µM | – |
| CCSc1cc(OC)c(CC(C)N)c(OC)c1 (configuration not stated) | 0.08 µM | Inhibition [2]: 0%; Inhibition [3]: 40%; Inhibition [4]: 23.7%; Inhibition [5]: 33% |
| CNC(C)Cc1cc(OC)c(SC)cc1OC (configuration not stated) | 1.8 µM | – |
| CC(C)CSc1ccc(CC(C)N)cc1 (configuration not stated) | 0.4 µM | – |
| CCCCSc1cc(OC)c(CC(C)N)cc1OC (configuration not stated) | 2.9 µM | – |
| CCC(N)Cc1cc(OC)c(SC)cc1OC (configuration not stated) | 30.9 µM | – |
| CCSc1cc(OC)c(CC(CC)NC)cc1OC (configuration not stated) | 4.5 µM | – |
| CCCCCSc1cc(OC)c(CC(C)N)cc1OC (configuration not stated) | 14.3 µM | – |
| CCCSc1cc(OC)c(CC(CC)NC)cc1OC (configuration not stated) | 1.4 µM | – |
| COc1cc(SCCc2ccccc2)c(OC)cc1CC(C)N (configuration not stated) | > 100 µM | – |
| CCSc1ccc(CC(C)N)cc1 (configuration not stated) | 0.1 µM | – |
| COc1ccc(CC(C)N)cc1OC (configuration not stated) | 20 µM | – |

| Compound | IC50 [1] | further results |
| --- | --- | --- |
| COc1ccc(CC(C)N)c(OC)c1 (configuration not stated) | 0.6 µM | – |
| COc1cc(Br)c(CC(C)N)cc1OC (configuration not stated) | 9.3 µM | – |
| COc1cc(OC)c(CC(C)N)cc1Br (configuration not stated) | 13 µM | – |
| CCSc1cc(OC)c(CC(C)N)cc1OC (configuration not stated) | 3.8 µM | – |
| COc1cc(OC)c(CC(C)N)c(OC)c1 (configuration not stated) | 0.4 µM | – |
| CCCSc1cc(OC)c(CC(C)N)cc1OC (configuration not stated) | 2.4 µM | Inhibition [2]: 0%; Inhibition [3]: 20%; Inhibition [4]: 15.7%; Inhibition [5]: 20% |
| CC(N)Cc1ccc(Cl)cc1 (configuration not stated) | 4 µM | – |
| CCSc1cc(OC)c(CC(N)CC)cc1OC (configuration not stated) | 11.8 µM | – |
| COc1cc(SC)c(OC)cc1CC(C)N (configuration not stated) | 5.2 µM | – |
| COc1cc(CC(C)N)c(OC)cc1I (configuration not stated) | 44 µM | – |
| COc1cc(C(F)(F)F)c(OC)cc1CC(C)N (configuration not stated) | > 100 µM | – |
| COc1cc(CC(C)N)c(OC)cc1N (configuration not stated) | > 100 µM | – |
| COc1cc([N+](=O)[O-])c(OC)cc1CC(C)N (configuration not stated) | > 100 µM | – |
| COc1ccc(OC)c(CC(C)N)c1 (configuration not stated) | > 100 µM | – |
| CSc1ccc(CC(C)N)cc1 (configuration not stated) [4-METHYLTHIOAMPHETAMINE] | 0.2 µM | – |
| COc1cc(CC(C)N)c(OC)cc1Br (configuration not stated) [BROLAMFETAMINE] | 100 µM | – |
| COc1cc(CC(C)N)c(OC)cc1C (configuration not stated) [DOM] | 24 µM | – |
| COc1ccc(CC(C)N)cc1 (configuration not stated) [PARA-METHOXYAMPHETAMINE] | 0.3 µM | – |
